Consider 10 molecules from ChEMBL document CHEMBL1140834, “Identifying the important structural elements of brominated furanones for inhibiting biofilm formation by Escherichia coli” (2008).

Test [1] has as its system Escherichia coli. Briefly: Antibacterial activity against Escherichia coli at 60 ug/mL. The class given is functional, organism-based.
Test [2] deals with Escherichia coli. Briefly: Inhibition of Escherichia coli biofilm formation at 60 ug/mL. The format is functional. In a few lines:
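DsRed-express-labeled E. coli biofilms were grown 24 h at 37 C on 316 L stainless steel coupons, with furanone added to the growth medium. Imaged by confocal microscopy. Biomass, surface coverage and mean thickness were calculated from the images and expressed relative to a no-furanone control. Four replicates.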

In test [3] the test system is Escherichia coli. Briefly: Antibacterial activity against Escherichia coli RP437/pRSH103 at 5 to 10 ug/ml. The class given is functional, organism-based. An outline of the steps: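 Toxicity followed as growth curves. OD600 of E. coli cultures was monitored over time in LB medium with tetracycline, containing a range of furanone concentrations.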
The test system of test [4] is Escherichia coli. Briefly: Antibacterial activity against Escherichia coli RP437/pRSH103 assessed as reduction of colony forming unit at 40 ug/ml after 3 hrs. The class given is functional. An outline of the steps:
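Viable counts (CFU/mL) taken before and after 3 h exposure at 37 C. A parallel culture given the same amount of ethanol (0.2%) served as negative control.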

Molecules are shown by their SMILES. The source made the active and inactive calls. The rule behind the calls is not given here.

`CC1=CC(C)OC1=O` (centres undefined): the outcome in test [1] was inactive. For `CC1=CC(=O)OC1=O`, the outcome in test [1] was inactive.

Regarding `CC1=C(Br)C(C(Br)Br)OC1=O` (centres undefined), the result in test [1] was inactive. Besides, the inhibition (commonly the relative decrease from the control value, in per cent) at 60 µg/mL in test [2] was determined as 19%.

As for `O=C1O/C(=C\Br)C(Br)=C1CBr`, the outcome in test [3] was Active. Consider `COC1=CC(=O)OC1`, for which the result in test [1] was inactive.

Consider `CC1=C(Br)/C(=C/Br)OC1=O`, for which the result in test [1] was inactive. Moreover, the inhibition at 60 µg/mL in test [2] is 75%. Consider `O=C1OC(=C(Br)Br)C=C1CBr`, for which the CFU in test [4] turned out to be 390 mL⁻¹. For the molecule `O=C1OC(=C(Br)Br)C=C1C(Br)Br`, the result in test [1] was inactive. Moreover, the inhibition at 60 µg/mL in test [2] was 80%. Consider `CC1=C(Br)C(Br)(C(Br)Br)OC1=O` (centres undefined), for which the result in test [1] was inactive.

With `CC1=CC(=C(Br)Br)OC1=O`, the result in test [1] was inactive. Further, the inhibition at 60 µg/mL in test [2] stood at 63%.
